Experimental data taken from PMC6261781 (Cell chemical biology, 2018).
Counter-ions that a name gives are not always drawn.

Key:
HIV-1^WT = test: Anti-HIV-1 MTT assay; assay type: cell-based; details: read-out: Anti-HIV-1 IC50 against HIV-1^WT, MT-4 cells, mean ± 1 S.D.
HIV-1^67-75 = test: Anti-HIV-1 MTT assay in MT-4 cells; assay type: cell-based
in vitro = assay type: cell-based, human; details: human
MT-4 cells = test: in vitro; assay type: cell-based, human; details: for S.I. with (CC50/IC50^WT): CC50 in MT-4 / IC50 against HIV-1^WT
HBV = details: ref Takamatsu et al., 2015; cited from earlier work
HIV-1 = details: ref Takamatsu et al., 2015; cited from earlier work
HIV-1EFdA^R = test: p24 assay using MT-4 cells; assay type: cell-based; details: for Activity against HIV-1EFdA^R (in words) / Fold change of IC50 against HIV-1EFdA^R compared with HIV-1^WT: p24 assay, MT-4 cells; for Activity against HIV-1EFdA^R (in words): concentrations up to 1 μM; for IC50: Human immunodeficiency virus 1, MT4, read-out: IC50 against HIV-1EFdA^R
In short: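 MT-4 cells (RPMI 1640, 10% FCS, 37°C, 5% CO2) infected with a recombinant HIV-1NL4-3-based clone and cultured 5 days with test compound. Supernatant p24 was measured by chemiluminescent enzyme immunoassay, and signal (cps) was converted to ng/ml against a 2-fold serial-dilution p24 standard curve. Run in triplicate in two or three independent experiments; IC50 was calculated per experiment and averaged.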

HIV-1^M184V [1] = test: Anti-HIV-1 MTT assay in MT-4 cells; assay type: cell-based
HIV-1^T215F = test: Anti-HIV-1 MTT assay in MT-4 cells; assay type: cell-based
HIV-1^K65R = test: Anti-HIV-1 MTT assay in MT-4 cells; assay type: cell-based
[2] = system: HIV-1 with I142V, T165R, and M184V in RT; details: ref Kawamoto et al., 2008; cited from earlier work
HIV-1^M184V [3] = details: ref Kawamoto et al., 2008; Maeda et al., 2014; cited from earlier work
[4] = 10-mg single dose in humans; ref Grobler et al., CROI. Abstr. 98, 2016; cited from earlier work
[5] = ref Nakata et al., 2007; cited from earlier work

SMILES	CC50 (in vitro)	S.I. with (CC50/IC50^WT) (MT-4 cells)	also measured
Nc1nc(NC2CC2)c2ncn([C@H]3C=C[C@@H](CO)C3)c2n1 [ABC, abacavir, reference compound]	> 100 µM	>380	IC50 (HIV-1^WT): 0.263 ± 0.0076 µM; IC50 (HIV-1^67-75; Human immunodeficiency virus 1, MT4, read-out: IC50 against HIV-1^67-75): > 1 µM
Cc1cn([C@H]2C[C@H](N=[N+]=[N-])[C@@H](CO)O2)c(=O)[nH]c1=O [AZT, zidovudine, reference compound]	> 100 µM	> 2,670	IC50 (HIV-1^WT): 0.0374 ± 0.0075 µM
N#C[C@]1(CO)O[C@@H](n2cnc3c(N)nc(N)nc32)C[C@@H]1O [CAdA, 4′-cyano-2-amino-2′-deoxyadenosine]	3.5 ± 1.2 µM	17,500	Anti-HBV activity (in words) (HBV): sub nano molar; Anti-HIV-1 activity (in words) (HIV-1): sub nano molar; Activity against HIV-1EFdA^R (in words) (HIV-1EFdA^R): favorable activity
N#C[C@]1(CO)O[C@@H](n2cnc3c(=O)[nH]c(N)nc32)C[C@@H]1O [CdG, reference compound]	–	–	Anti-HBV activity (in words) (HBV): sub nano molar; Anti-HIV-1 activity (in words) (HIV-1): sub nano molar
Cc1cn(C2CC(O)C(C#N)(CO)O2)c(=O)[nH]c1=O (stereo not shown) [CdT, 4′-cyano-2′-deoxythymidine]	–	> 1,100	IC50 (HIV-1^WT): 0.0091 ± 0.0073 µM; Fold change of IC50 against HIV-1^67-75 compared with HIV-1^WT (in parentheses) (HIV-1^67-75; MT-4 cells, MTT assay): 0.9 fold; Fold change of IC50 against HIV-1^M184V compared with HIV-1^WT (in parentheses) (HIV-1^M184V [1]): 1.3 fold; IC50 (HIV-1^M184V [1]; read-out: Anti-HIV-1 IC50 against HIV-1^M184V): 0.0117 ± 0.0024 µM; CC50 (MT-4 cells; read-out: CC50 in MT-4, MT-4 cells, 7 days of culture): > 10 µM; Fold change of IC50 against HIV-1^T215F compared with HIV-1^WT (in parentheses) (HIV-1^T215F): 0.3 fold; IC50 (HIV-1^T215F; read-out: Anti-HIV-1 IC50 against HIV-1^T215F): 0.003 µM; Fold change of IC50 against HIV-1^K65R compared with HIV-1^WT (in parentheses) (HIV-1^K65R): 0.2 fold; Activity against HIV-1EFdA^R (in words) (HIV-1EFdA^R): favorable activity
C#C[C@]1(CO)O[C@@H](n2cnc3c(N)nc(F)nc32)C[C@@H]1O [EFdA, 4′-ethynyl-2-fluoro-2′-deoxyadenosine]	19.2 ± 6 µM	64,000	Resistance, fold change compared with HIV-1^WT [2]: 22 fold; Anti-HBV activity (in words) (HBV): minor anti-HBV activity; Fold decrease in activity against HIV-1^M184V (previous observation) (HIV-1^M184V [3]): ~ 6 fold; Time with concentrations exceeding projected efficacious concentrations [4]: at least 7 days; IC50 (HIV-1EFdA^R): 0.042 µM; Fold change of IC50 against HIV-1EFdA^R compared with HIV-1^WT (HIV-1EFdA^R): 52 fold; Activity against HIV-1EFdA^R (in words) (HIV-1EFdA^R): favorable activity
C#C[C@]1(COP(=O)(O)OP(=O)(O)OP(=O)(O)O)O[C@@H](n2cnc3c(N)nc(F)nc32)C[C@@H]1O [EFdA-TP, EFdA-triphosphate]	–	–	Intracellular half-life [5]: ≥ 17 h
C#C[C@]1(CO)O[C@@H](n2ccc(N)nc2=O)C[C@@H]1O [EdC, 4′-ethynyl-2′-deoxycytidine]	–	–	Activity against HIV-1EFdA^R (in words) (HIV-1EFdA^R): favorable activity
C#C[C@]1(CO)O[C@@H](n2cnc3c(=O)[nH]c(N)nc32)C[C@@H]1O [EdG, 4′-ethynyl-2′-deoxyguanosine]	7 µM	4,350	Activity against HIV-1EFdA^R (in words) (HIV-1EFdA^R): favorable activity
CC[C@]1(CO)O[C@@H](n2cnc3c(N)nc(N)nc32)C[C@@H]1O [EtAdA, 4′-ethyl-2-amino-2′-deoxyadenosine]	35.9 ± 3.1 µM	4,030	–
CC[C@]1(CO)O[C@@H](n2cnc3c(O)nc(N)nc32)C[C@@H]1O [EtdG, 4′-ethyl-2′-deoxyguanosine]	47 ± 3.2 µM	8,390	–
CNc1nc(N)nc2c1ncn2[C@H]1C[C@H](O)[C@](CO)(CF)O1 [FMAMdA, 4′-fluoromethyl-2-amino-N6-methyl-2′-deoxyadenosine]	> 100 µM	>600	–
Nc1nc(N)c2ncn([C@H]3C[C@H](O)[C@](CO)(CF)O3)c2n1 [FMAdA, 4′-fluoromethyl-2-amino-2′-deoxyadenosine]	22.2 ± 4.1 µM	7,400	–
Nc1nc(F)nc2c1ncn2[C@H]1C[C@H](O)[C@](CO)(CF)O1 [FMFdA, 4′-fluoromethyl-2-fluoro-2′-deoxyadenosine]	6.6 ± 0.5 µM	260	–
Nc1ccn([C@H]2C[C@H](O)[C@](CO)(CF)O2)c(=O)n1 [FMdC, 4′-fluoromethyl-2′-deoxycytidine]	4 µM	120	–
C[C@]1(CO)O[C@@H](n2cnc3c(N)nc(N)nc32)C[C@@H]1O [MAdA, 4′-methyl-2-amino-2′-deoxyadenosine]	4 ± 0.3 µM	15	–
C[C@]1(CO)O[C@@H](n2cnc3c(O)nc(N)nc32)C[C@@H]1O [MdG, 4′-methyl-2′-deoxyguanosine]	4.6 ± 0.6 µM	25	–
CC(C)OC(=O)OCOP(=O)(CO[C@H](C)Cn1cnc2c(N)ncnc21)OCOC(=O)OC(C)C [TDF, tenofovir disoproxil fumarate, reference compound]	39.4 ± 7.3 µM	190	IC50 (HIV-1^WT): 0.204 ± 0.127 µM
C=C[C@]1(CO)O[C@@H](n2cnc3c(N)nc(N)nc32)C[C@@H]1O [VAdA, 4′-vinyl-2-amino-2′-deoxyadenosine]	20.6 ± 3.2 µM	4,790	IC50 (HIV-1EFdA^R): 0.804 µM; Fold change of IC50 against HIV-1EFdA^R compared with HIV-1^WT (HIV-1EFdA^R): 190 fold
